In ChEMBL document CHEMBL4393719, “Tetrahydro-3-benzazepines with fluorinated side chains as NMDA and σ1 receptor antagonists: Synthesis, receptor affinity, selectivity and antiallodynic activity” (Eur J Med Chem, 2019):
Calls of active or inactive are those of the source.

Organism: Sus scrofa
Conditions: at 1 µM

Compound | inhibition [%]
COc1ccc2c(c1)CCN(CC(F)CCc1ccccc1)CC2 (stereo unspecified) | 0
Oc1ccc2c(c1)CCN(CC(F)CCc1ccccc1)CC2 (stereo unspecified) | 0

System: not listed separately
Experiment: Displacement of [3H] ifenprodil from GluN2B/GluN1a (unknown origin) expressed in mouse L(tk-) cell membranes incubated for 120 mins by scintillation counting method
Parameters: species or system Homo sapiens
Conditions: not given
Procedure, shortened: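 Membranes from mouse L(tk-) cells co-transfected with dexamethasone-inducible GluN1a/GluN2B (1:5), induced 24 h with 4 μM dexamethasone plus 4 μM ketamine.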

Compound | Ki [µM]
OC1CN(CCCCc2ccccc2)CCc2cc(OCc3ccccc3)ccc21 (stereo unspecified) | 0.505
OC(CN1CCC(Cc2ccc(F)cc2)CC1)c1ccc(Cl)cc1 (stereo unspecified) [ELIPRODIL] | 0.013
Oc1ccc2c(c1)CCN(CCC(F)Cc1ccccc1)CC2 (single isomer, unassigned; (+)) | 0.054
FCCOc1ccc2c(c1)CCN(CCC(F)Cc1ccccc1)CC2 (stereo unspecified) | 0.348
FC(CCOc1ccc2c(c1)CCN(CCC(F)Cc1ccccc1)CC2)Cc1ccccc1 (stereo unspecified) | 0.249
Oc1ccc2c(c1)CCN(CCCCc1ccccc1)CC2 | 0.0099
COc1ccc2c(c1)CCN(CC(F)CCc1ccccc1)CC2 (stereo unspecified) | 0.602
Oc1ccc2c(c1)CCN(CC(F)CCc1ccccc1)CC2 (stereo unspecified) | 0.086
Oc1ccc2c(c1)CCN(CCC(F)Cc1ccccc1)CC2 (racemic) | 0.016
Oc1ccc2c(c1)CCN(CCC(F)Cc1ccccc1)CC2 (single isomer, unassigned; (-)) | 0.065

Biological target: T1, Sigma intracellular receptor 2 (Rattus norvegicus, UniProt Q5U3Y7)
T1 sequence (Q5U3Y7 whole entry): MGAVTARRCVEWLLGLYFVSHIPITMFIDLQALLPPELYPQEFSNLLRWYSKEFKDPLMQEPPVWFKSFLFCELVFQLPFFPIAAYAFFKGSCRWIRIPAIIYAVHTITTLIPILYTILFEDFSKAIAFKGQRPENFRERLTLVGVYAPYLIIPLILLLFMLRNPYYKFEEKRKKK
Experiment: Displacement of [3H]-di-o-tolylguanidine from sigma2 receptor in rat liver membranes incubated for 120 mins by scintillation counting method
Assay type: cell membranes
Conditions: not given

Compound | Ki [µM]
Oc1ccc2c(c1)CCN(CCC(F)Cc1ccccc1)CC2 (single isomer, unassigned; (+)) | 0.049
FCCOc1ccc2c(c1)CCN(CCC(F)Cc1ccccc1)CC2 (stereo unspecified) | 0.524
FC(CCOc1ccc2c(c1)CCN(CCC(F)Cc1ccccc1)CC2)Cc1ccccc1 (stereo unspecified) | 0.643
Oc1ccc2c(c1)CCN(CCCCc1ccccc1)CC2 | 0.012
COc1ccc2c(c1)CCN(CC(F)CCc1ccccc1)CC2 (stereo unspecified) | 0.74
Oc1ccc2c(c1)CCN(CC(F)CCc1ccccc1)CC2 (stereo unspecified) | 0.153
Oc1ccc2c(c1)CCN(CCC(F)Cc1ccccc1)CC2 (racemic) | 0.039
Oc1ccc2c(c1)CCN(CCC(F)Cc1ccccc1)CC2 (single isomer, unassigned; (-)) | 0.063

Biological target: Sigma non-opioid intracellular receptor 1 (Cavia porcellus, UniProt Q60492);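 note: radioligand displacement of [3H]-(+)-pentazocine from guinea pig brain cortex membranes, 120 min incubation, bound radioactivity read by scintillation counting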
Assay type: cell membranes
Conditions: not given

Sigma non-opioid intracellular receptor 1, sequence (Q60492 whole entry): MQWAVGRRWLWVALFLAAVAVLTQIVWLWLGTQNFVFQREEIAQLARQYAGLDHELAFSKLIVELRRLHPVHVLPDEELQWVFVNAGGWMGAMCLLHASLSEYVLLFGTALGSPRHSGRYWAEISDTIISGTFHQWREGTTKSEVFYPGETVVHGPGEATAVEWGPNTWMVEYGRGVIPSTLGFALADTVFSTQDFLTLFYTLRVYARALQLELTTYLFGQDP

Compound | Ki [µM]
Oc1ccc2c(c1)CCN(CCC(F)Cc1ccccc1)CC2 (single isomer, unassigned; (+)) | 0.01
FCCOc1ccc2c(c1)CCN(CCC(F)Cc1ccccc1)CC2 (stereo unspecified) | 0.025
FC(CCOc1ccc2c(c1)CCN(CCC(F)Cc1ccccc1)CC2)Cc1ccccc1 (stereo unspecified) | 0.185
Oc1ccc2c(c1)CCN(CCCCc1ccccc1)CC2 | 0.032
COc1ccc2c(c1)CCN(CC(F)CCc1ccccc1)CC2 (stereo unspecified) | 0.213
Oc1ccc2c(c1)CCN(CC(F)CCc1ccccc1)CC2 (stereo unspecified) | 0.07
Oc1ccc2c(c1)CCN(CCC(F)Cc1ccccc1)CC2 (racemic) | 0.017
Oc1ccc2c(c1)CCN(CCC(F)Cc1ccccc1)CC2 (single isomer, unassigned; (-)) | 0.025

System: not listed separately
Experiment: Selectivity ratio of Ki for sigma1 receptor in guinea pig brain cortex membranes to ratio of Ki for GluN2B/GluN1a (unknown origin) expressed in mouse L(tk-) cell membranes
Assay type: cell-based
Conditions: not given

Compound | Ratio Ki
Oc1ccc2c(c1)CCN(CCCCc1ccccc1)CC2 | 2 to 3

System: Mus musculus
Experiment: Antiallodynic activity in CD-1 mouse model of capsaicin-induced mechanical allodynia assessed as increase in paw withdrawal threshold at 32 mg/kg, sc administered 30 mins before capsaicin addition and measured after 15 mins by von-Frey test
Assay type: functional, organism-based
Conditions: not given
Procedure, shortened: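 Female CD-1 mice given compound or HPMC vehicle sc 30 min before intraplantar capsaicin (1 µg in 20 µL, 1% DMSO). 15 min later, electronic von Frey punctate stimulus (0.5 g) at least 5 mm from injection site; paw withdrawal latency, three trials 30 s apart, 50 s cutoff. % antiallodynic effect = [(LTD−LTS)/(CT−LTS)]×100; 6-8 mice per group, ANOVA with Bonferroni.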

Compound | Activity
CN1CCN(CCc2ccc(Cl)c(Cl)c2)CC1 | Active

System: not listed separately
Experiment: Selectivity ratio of Ki for sigma2 receptor in rat liver membranes to ratio of Ki for GluN2B/GluN1a (unknown origin) expressed in mouse L(tk-) cell membranes
Assay type: cell-based
Conditions: not given

Compound | Ratio Ki
OC1CN(CCCCc2ccccc2)CCc2cc(OCc3ccccc3)ccc21 (stereo unspecified) | 2
